# Assay outcomes deposited in PubChem BioAssay by several laboratories.
# rCAG binder: binds r(CAG) RNA repeats; r(CAG) RNA repeat, TO-PRO-1 dye displacement fluorescence; inhibition, % at 3 µM; 370,000 tested, 1.3% active; AID 651821;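 active = inhibition above the plate cutoff, the mean of all test compounds on that plate plus 3 SD, cut at about 35% in these data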;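 also: 0% = DMSO alone and 100% = 100 µM mitoxantrone as full dye displacement; higher means more dye released from RNA so lower well fluorescence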
# core dimer inh: blocks dimerization of HCV core protein; 300,000 tested, 0.33% active; TR-FRET GST/Flag-core106 dimerization, 1536-well; AID 1899; inhibition, % at 5 µM;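 active = inhibition above the mean of all tested compounds plus 3 SD, set per screening campaign, cut at about 45% in these data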
#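 Test system: GST/Flag-tagged HCV core106 proteins; Medium: KF-containing HEPES buffer, pH 7.45, DTT, CHAPS, BSA; Times: compound-protein-antibody incubation 4 h at 22.5 °C; Detection: TR-FRET 671 and 617 nm emission; Benchmarks: wells lacking GST-core106 and wells with excess unlabelled core106.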
# NadD block: NadD (S. aureus) enzyme inhibition | purified NadD enzyme, colorimetric absorbance read-out | inhibition, % at 20 µM | 360,000 tested, 0.78% active | AID 602399; in the data active = inhibition above about 26%
# ABHD5-PLIN5 inh: blocks binding of human ABHD5 to perilipin-5; Q00G26+Q8WTS1; Split G. princeps luciferase complementation, luminescence, 4 h; inhibition, % at 4 µM; 360,000 tested, 0.78% active; AID 602281;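 active = inhibition above the mean inhibition across every tested compound plus 3 SD, cut at about 22% in these data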;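 also: 0% = DMSO only wells and the 100% control is not disclosed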
# NadD conf: confirmation of Staphylococcus aureus NadD inhibitors | 2,000 tested, 13% active | shares compounds with NadD block | purified S. aureus NadD, colorimetric enzyme assay | inhibition, % at 20 µM; in the data active = inhibition mostly above about 42%, no sharp cut-off; inactive = mostly below about 42%
# Numbers without * were called inactive; . = not tested or not shown. The list is not random: actives were taken first. Their share in the collection is about 2.6%.
SMILES,rCAG binder,core dimer inh,NadD block,ABHD5-PLIN5 inh,NadD conf
COc1cc2c(cc1NC(=O)C(C)OC(=O)c1ccc(S(=O)(=O)Nc3ccccc3Cl)cc1)oc1ccccc12 (centres undefined),8.4,36.4,31.9*,-0.7,1.9
CC(=O)Nc1ccc(CNc2nc(NC(C)C)nc3cc(-c4ccccc4)sc23)cc1,1.5,.,22.3,9.7,.
COc1ccc(/C=C2/Sc3ccc(C(=O)NCCN4CCCCCC4)cc3NC2=O)cc1,23.9,-19.8,55.6*,13.4,-10.6
COc1ccc(/C=C/C(=O)Nc2ccc(OC)nc2)cc1,-3.4,-3.4,3.2,-5.4,.
COc1cccc(CNS(=O)(=O)c2ccccc2Br)c1,3.8,.,.,.,.
CCOc1cccc(SCc2noc(C(=O)NCCOC)c2C(=O)O)c1,13.0,-14.7,-2.8,2.6,.
COc1ccc(NS(=O)(=O)c2ccc3nc(COc4cccc5ccccc45)[nH]c3c2)cc1,18.7,23.5,37.6*,-7.9,35.5
Cn1c(N)c(C(=O)COC(=O)c2cc(C3CC3)nc3ccccc23)c(=O)n(Cc2ccccc2)c1=O,13.1,6.3,42.7*,-6.8,7.1
Cn1c(=O)c(C(=O)CN2CCCc3ccccc32)c(N)n(Cc2ccccc2)c1=O,7.2,21.2,17.6,-3.3,.
O=C(O)c1nn(Cc2ncc(-c3cccc(Cl)c3)o2)c(=O)c2ccccc12,11.4,-12.0,33.6*,-3.7,16.4
CC(C)C[C@@H](CNCC(=O)[C@H](Cc1c[nH]c2ccccc12)NC(=O)c1[nH]cnc1C(=O)N[C@H](CN)CC(C)C)NC(=O)c1nc[nH]c1C(=O)N[C@@H](CC(=O)O)C(=O)O,27.7,.,31.2*,6.8,45.4
Cc1cc(-c2csc(N)n2)c(C)n1C,12.8,-2.8,74.6*,-1.6,-7.5
CCCn1c(=O)c(C(=O)NNS(=O)(=O)c2ccc(Cl)cc2)c(O)c2ccccc21,30.2,16.7,30.1*,-0.8,23.8
COC(=O)C1CN(Cc2cn(CCC3OCCO3)nn2)CCS(=O)(=O)N1Cc1ccc(C)cc1 (centres undefined),4.6,.,.,.,.
O=C(O)C(=Cc1ccncc1)c1cccc2ccccc12,1.8,.,-0.5,0.5,.
Cc1nnc(-c2ccco2)c2cn(-c3cccc(Br)c3)nc12,14.3,27.6,37.2*,-2.3,6.3
O=c1oc2ccccc2c(Nc2ccccc2O)c1[N+](=O)[O-],3.4,11.1,7.0,-0.4,.
CCCn1c(C2CCCN2c2nc(C)cs2)nc2cc(Cl)c(Cl)cc21 (centres undefined),-3.9,-4.7,2.4,-8.6,.
CN(C)CCN(C(=O)c1ccc(S(=O)(=O)N2CCCC2)cc1)c1nc2ccc(Br)cc2s1,-3.8,-0.7,0.4,0.4,.
Oc1ccc(Nc2nc(-c3cccs3)cs2)cc1,26.9,40.2,33.3*,-6.5,61.7*
CN(Cc1ccc(C(F)(F)F)cc1)C(=O)[C@H]1O[C@@H](n2ccc(=O)[nH]c2=O)[C@H](O)[C@@H]1O,0.0,.,-4.4,1.4,.
Cn1cc(C(=O)c2ccc(Cl)cc2Cl)cc1C(=O)N/N=C(\N)COc1ccc(Cl)cc1Cl,13.3,26.4,41.4*,6.8,28.6
Cc1cc(C)cc(N(CC(=O)Nc2cc(C)ccc2C)S(=O)(=O)c2c(C)[nH]c(=O)[nH]c2=O)c1,25.5,14.6,4.1,-10.3,.
CCOC(=O)C1=C(O)/C(=C/c2ccc(OCC(=O)O)c(OCC)c2)SC1=Nc1ccccc1,15.3,3.1,17.3,3.2,.
Cc1ccc([N+](=O)[O-])cc1S(=O)(=O)Nc1ccc(-c2ccc(N3CCOCC3)nn2)cc1,30.0,6.4,12.1,-2.1,.
SMILES,rCAG binder,core dimer inh,NadD block,ABHD5-PLIN5 inh,NadD conf
CN(C)C(CNC(=O)c1cc(-c2ccco2)nc2ccccc12)c1ccccc1 (centres undefined),29.2,.,58.9*,5.5,59.0*
O=C(CSc1c2c(nc3ccccc13)CCCC2)NCc1ccco1,-2.1,15.1,1.5,14.0,.
CC1(C(=O)N2CCC(Oc3cccnc3)CC2)CC1,-0.7,.,.,.,.
CCCn1c(C2CCCN2c2nc(-c3cccc(Br)c3)cs2)nc2cc(Cl)c(Cl)cc21 (centres undefined),7.7,-5.8,36.1*,-3.8,29.8
Cc1cccc(N=C2NN=C(c3c(C)[nH]c4ccccc34)CS2)c1,26.3,12.9,36.0*,-6.7,21.1
O=C(CNc1cccc2ccccc12)N/N=C/c1ccc([N+](=O)[O-])cc1,25.1,1.4,39.6*,-10.3,44.2*
